Measurements as given in ChEMBL document CHEMBL1145462, “In vivo pharmacodynamic activity of the glycopeptide dalbavancin” (Antimicrob Agents Chemother, 2007).
In brackets after ≈: the same amount, converted by molar mass.

Legend:
Streptococcus pneumoniae [1] = experiment: AUC/MIC ratio of Streptococcus pneumoniae 1293 infected neutropenic mouse thigh infection model at 1.68 mg/kg, ip administered every 72 hrs by 2-log killing experiment; format: functional; settings: route intraperitoneal
Staphylococcus aureus [2] = experiment: AUC/MBC ratio of methicillin-resistant Staphylococcus aureus infected neutropenic mouse thigh infection model at 43 mg/kg, ip administered every 72 hrs by static effect experiment; format: functional; settings: route intraperitoneal
Streptococcus pneumoniae [3] = experiment: AUC/MIC ratio of Streptococcus pneumoniae 1199 infected neutropenic mouse thigh infection model at 0.72 mg/kg, ip administered every 72 hrs by static effect experiment; format: functional; settings: route intraperitoneal
Staphylococcus aureus [4] = experiment: AUC/MBC ratio of Staphylococcus aureus ATCC 25923 infected neutropenic mouse thigh infection model at 60 mg/kg, ip administered every 24 hrs by 2-log killing experiment; format: functional; settings: route intraperitoneal
Staphylococcus aureus [5] = experiment: AUC/MIC ratio of Staphylococcus aureus 33591 infected neutropenic mouse thigh infection model at 74 mg/kg, ip administered every 72 hrs by static effect experiment; format: functional; settings: route intraperitoneal
Streptococcus pneumoniae [6] = experiment: Bactericidal activity in Streptococcus pneumoniae ATCC 10813 infected neutropenic mouse thigh infection model assessed as drug level causing 1-log reduction of bacterial count at 4.13 mg/kg/6days; format: functional
Streptococcus pneumoniae [7] = experiment: Bactericidal activity against penicillin-susceptible Streptococcus pneumoniae ATCC 10813 infected neutropenic Swiss ICR mouse thigh infection model assessed as drug level causing 1-log reduction of bacterial count at 1.26 mg/kg, ip dosed every 36 hrs; format: functional; settings: route intraperitoneal
Staphylococcus aureus [8] = experiment: AUC/MBC ratio of Staphylococcus aureus ATCC 25923 infected neutropenic mouse thigh infection model at 185 mg/kg, ip administered every 72 hrs by 1-log killing experiment; format: functional; settings: route intraperitoneal
[9] = (§1) Half life in bacterial pathogen-infected neutropenic Swiss ICR mouse thigh infection model at 40 mg/kg, ip; format: ADME, organism-based; parameters: dose 40 mg/kg, route intraperitoneal; settings: in vivo
Summary of the method: (§2)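 Thigh-infected neutropenic mice received single intraperitoneal doses (2.5, 5, 10, 20, 40, 80 mg/kg; 0.2 ml/dose). Blood was drawn by retroorbital aspiration from groups of three mice at 0.5, 1, 2, 4, 6, 24, 48, 72 and 96 h. Plasma levels were measured by microbiologic assay with Bacillus subtilis (detection limit 0.10 mg/liter). Noncompartmental analysis was used: half-life by linear least-squares regression, AUC by trapezoidal rule.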

Staphylococcus aureus [10] = experiment: AUC/MIC ratio of methicillin-resistant Staphylococcus aureus infected neutropenic mouse thigh infection model at 45.3 mg/kg, ip administered every 24 hrs by 1-log killing experiment; format: functional; settings: route intraperitoneal
Streptococcus pneumoniae [11] = experiment: Bactericidal activity in Streptococcus pneumoniae ATCC 10813 infected non-neutropenic mouse thigh infection model assessed as drug level causing 2-log reduction of bacterial count at 2.03 mg/kg/6days; format: functional
Streptococcus pneumoniae [12] = experiment: AUC/MIC ratio of Streptococcus pneumoniae 1396 infected neutropenic mouse thigh infection model at 0.52 mg/kg, ip administered every 72 hrs by static effect experiment; format: functional; settings: route intraperitoneal
Staphylococcus aureus [13] = experiment: AUC/MBC ratio of Staphylococcus aureus 33591 infected neutropenic mouse thigh infection model at 27.7 mg/kg, ip administered every 24 hrs by 1-log killing experiment; format: functional; settings: route intraperitoneal
Streptococcus pneumoniae [14] = experiment: AUC/MIC ratio of Streptococcus pneumoniae 1325 infected neutropenic mouse thigh infection model at 1.73 mg/kg, ip administered every 24 hrs by 2-log killing experiment; format: functional; settings: route intraperitoneal
Staphylococcus aureus [15] = experiment: AUC/MIC ratio of Staphylococcus aureus Smith infected neutropenic mouse thigh infection model at 95 mg/kg, ip administered every 72 hrs by 1-log killing experiment; format: functional; settings: route intraperitoneal
Staphylococcus aureus [16] = experiment: AUC/MIC ratio of methicillin-resistant Staphylococcus aureus infected neutropenic mouse thigh infection model at 37.7 mg/kg, ip administered every 24 hrs by static effect experiment; format: functional; settings: route intraperitoneal
Staphylococcus aureus [17] = experiment: AUC/MIC ratio of Staphylococcus aureus 31005 infected neutropenic mouse thigh infection model at 49.3 mg/kg, ip administered every 24 hrs by static effect experiment; format: functional; settings: route intraperitoneal
[18] = as §1; format: ADME, organism-based; parameters: dose 40 mg/kg, route intraperitoneal; settings: in vivo; summary of the method: as §2; remark: listed apart in the source
Staphylococcus aureus [19] = experiment: AUC/MBC ratio of Staphylococcus aureus ATCC 25923 infected neutropenic mouse thigh infection model at 42.7 mg/kg, ip administered every 24 hrs by static effect experiment; format: functional; settings: route intraperitoneal
Staphylococcus aureus [20] = experiment: AUC/MIC ratio of Staphylococcus aureus 33591 infected neutropenic mouse thigh infection model at 33.5 mg/kg, ip administered every 24 hrs by 2-log killing experiment; format: functional; settings: route intraperitoneal
Staphylococcus aureus [21] = experiment: AUC/MBC ratio of Staphylococcus aureus Smith infected neutropenic mouse thigh infection model at 59 mg/kg, ip administered every 72 hrs by static effect experiment; format: functional; settings: route intraperitoneal
Staphylococcus aureus [22] = experiment: AUC/MIC ratio of Staphylococcus aureus Smith infected neutropenic mouse thigh infection model at 33.5 mg/kg, ip administered every 24 hrs by static effect experiment; format: functional; settings: route intraperitoneal
Streptococcus pneumoniae [23] = experiment: AUC/MIC ratio of Streptococcus pneumoniae 1199 infected neutropenic mouse thigh infection model at 0.49 mg/kg, ip administered every 24 hrs by 1-log killing experiment; format: functional; settings: route intraperitoneal
Staphylococcus aureus [24] = experiment: AUC/MBC ratio of Staphylococcus aureus ATCC 25923 infected neutropenic mouse thigh infection model at 214 mg/kg, ip administered every 72 hrs by 2-log killing experiment; format: functional; settings: route intraperitoneal
Staphylococcus aureus [25] = experiment: AUC/MBC ratio of methicillin-resistant Staphylococcus aureus infected neutropenic mouse thigh infection model at 85 mg/kg, ip administered every 72 hrs by 2-log killing experiment; format: functional; settings: route intraperitoneal
Streptococcus pneumoniae [26] = experiment: AUC/MIC ratio of Streptococcus pneumoniae 1293 infected neutropenic mouse thigh infection model at 0.44 mg/kg, ip administered every 24 hrs by static effect experiment; format: functional; settings: route intraperitoneal
Staphylococcus aureus [27] = experiment: AUC/MIC ratio of Staphylococcus aureus Smith infected neutropenic mouse thigh infection model at 59 mg/kg, ip administered every 72 hrs by static effect experiment; format: functional; settings: route intraperitoneal
Streptococcus pneumoniae [28] = experiment: AUC/MIC ratio of Streptococcus pneumoniae 1396 infected neutropenic mouse thigh infection model at 0.69 mg/kg, ip administered every 72 hrs by 2-log killing experiment; settings: route intraperitoneal
Staphylococcus aureus [29] = experiment: AUC/MIC ratio of Staphylococcus aureus 31005 infected neutropenic mouse thigh infection model at 67.7 mg/kg, ip administered every 72 hrs by static effect experiment; format: functional; settings: route intraperitoneal
Streptococcus pneumoniae [30] = experiment: AUC/MIC ratio of Streptococcus pneumoniae 1293 infected neutropenic mouse thigh infection model at 0.65 mg/kg, ip administered every 24 hrs by 2-log killing experiment; format: functional; settings: route intraperitoneal
Staphylococcus aureus [31] = experiment: AUC/MIC ratio of Staphylococcus aureus 307109 infected neutropenic mouse thigh infection model at 34 mg/kg, ip administered every 72 hrs by 1-log killing experiment; format: functional; settings: route intraperitoneal
Staphylococcus aureus [32] = experiment: Antibacterial activity against Staphylococcus aureus ATCC 25923 by microdilution method; format: functional
Summary of the method: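 MIC and MBC were determined by CLSI broth microdilution, in duplicate on at least two occasions. Staphylococci were grown in Mueller-Hinton broth and agar; pneumococci were plated on sheep blood agar.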

Staphylococcus aureus [33] = experiment: AUC/MIC ratio of Staphylococcus aureus 307109 infected neutropenic mouse thigh infection model at 37 mg/kg, ip administered every 72 hrs by 2-log killing experiment; format: functional; settings: route intraperitoneal
Streptococcus pneumoniae [34] = experiment: AUC/MIC ratio of Streptococcus pneumoniae 1329 infected neutropenic mouse thigh infection model at 1.45 mg/kg, ip administered every 24 hrs by 2-log killing experiment; format: functional; settings: route intraperitoneal
Streptococcus pneumoniae [35] = experiment: AUC/MIC ratio of Streptococcus pneumoniae 1199 infected neutropenic mouse thigh infection model at 0.99 mg/kg, ip administered every 72 hrs by 2-log killing experiment; format: functional; settings: route intraperitoneal

SMILES: CN[C@H]1C(=O)N[C@@H]2Cc3ccc(cc3)Oc3cc4cc(c3O[C@@H]3O[C@H](C(=O)O)[C@@H](O)[C@H](O)[C@H]3NC(=O)CCCCCCCCC(C)C)Oc3ccc(cc3Cl)[C@@H](O)[C@@H]3NC(=O)[C@H](NC(=O)[C@@H]4NC(=O)[C@@H](NC2=O)c2cc(cc(O)c2Cl)Oc2cc1ccc2O)c1ccc(O)c(c1)-c1c(O[C@H]2O[C@H](CO)[C@@H](O)[C@H](O)[C@@H]2O)cc(O)cc1[C@@H](C(=O)NCCCN(C)C)NC3=O [DALBAVANCIN]
- RatioAUC/MIC (Streptococcus pneumoniae [1]): 23.8
- Ratio (Staphylococcus aureus [2]): 35.3
- RatioAUC/MIC (Streptococcus pneumoniae [3]): 10.3
- Ratio (Staphylococcus aureus [4]): 69.3
- RatioAUC/MIC (Staphylococcus aureus [5]): 123
- Activity (Streptococcus pneumoniae [6]): 4.38
- Activity (Streptococcus pneumoniae [7]): 1.53
- Ratio (Staphylococcus aureus [8]): 76.1
- half-life [9]: 9.7 h
- RatioAUC/MIC (Staphylococcus aureus [10]): 452
- Activity (Streptococcus pneumoniae [11]): 2.66
- RatioAUC/MIC (Streptococcus pneumoniae [12]): 4
- Ratio (Staphylococcus aureus [13]): 58.3
- RatioAUC/MIC (Streptococcus pneumoniae [14]): 34.5
- RatioAUC/MIC (Staphylococcus aureus [15]): 163
- RatioAUC/MIC (Staphylococcus aureus [16]): 374
- RatioAUC/MIC (Staphylococcus aureus [17]): 483
- half-life [18]: 10.4 h
- Ratio (Staphylococcus aureus [19]): 52
- RatioAUC/MIC (Staphylococcus aureus [20]): 157
- Ratio (Staphylococcus aureus [21]): 46.1
- RatioAUC/MIC (Staphylococcus aureus [22]): 156
- RatioAUC/MIC (Streptococcus pneumoniae [23]): 19.4
- Ratio (Staphylococcus aureus [24]): 88.1
- Ratio (Staphylococcus aureus [25]): 70
- RatioAUC/MIC (Streptococcus pneumoniae [26]): 17.4
- RatioAUC/MIC (Staphylococcus aureus [27]): 96
- RatioAUC/MIC (Streptococcus pneumoniae [28]): 4.8
- RatioAUC/MIC (Staphylococcus aureus [29]): 223
- RatioAUC/MIC (Streptococcus pneumoniae [30]): 25.9
- RatioAUC/MIC (Staphylococcus aureus [31]): 108
- MBC (Staphylococcus aureus [32]): 0.5 µg/mL (≈ 0.275 µM)
- MIC (Staphylococcus aureus [32]): 0.12 µg/mL (≈ 0.0661 µM)
- RatioAUC/MIC (Staphylococcus aureus [33]): 121
- RatioAUC/MIC (Streptococcus pneumoniae [34]): 26.7
- RatioAUC/MIC (Streptococcus pneumoniae [35]): 35.3
